Tests used:
MtLYR8 = test: Radiolabelled LCO binding to membrane fractions, MtLYR8; set-up: species or system Medicago truncatula; settings: 2 µM competitor
In short: (§1)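 N. benthamiana leaves (~20 g) were homogenised at 4 °C in Tris pH 8.5, sucrose, EDTA, DTT, PVPP and protease inhibitors, then spun at 3000 x g and 45,000 x g. The pellet was resuspended in 25 mM Na cacodylate pH 6, 1 mM MgCl2, 1 mM CaCl2, 250 mM sucrose. 35S-LCO (enzymatic NodH sulfation) was bound for 1 h on ice, then filtered through glass fibre, washed and counted by scintillation. Three technical replicates.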

TaLYR2A = test: Radiolabelled LCO binding to membrane fractions, TaLYR2A; set-up: species or system Triticum aestivum; settings: 2 µM competitor
In short: as §1

TaLYR2B = test: Radiolabelled LCO binding to membrane fractions, TaLYR2B; set-up: species or system Triticum aestivum; settings: 2 µM competitor
In short: as §1

TaLYR2D = test: Radiolabelled LCO binding to membrane fractions, TaLYR2D; set-up: species or system Triticum aestivum; settings: 2 µM competitor
In short: as §1

[1] = system: R. irregularis DAOM 197198; test: Stimulation of AMF root-length colonization by LCO and CO4 treatments in wheat; format: in vivo, Triticum aestivum; settings: 10^−7 M treatment
In short: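 Fielder wheat carried a pZmUBI:BdLYR2-cmyc cassette or empty vector, two lines each. Surface-sterilised seeds were germinated 1 week at 4 °C and 3 days at 25 °C, then planted in attapulgite with 500 R. irregularis DAOM 197198 spores. Plants got 0.5x Long Ashton (7.5 µM NaH2PO4) with 10^-7 M LCO or CO4 or 0.05% acetonitrile at start, 2 and 4 weeks. Roots were stained at 5–6 wpi; colonization was normalised to untreated controls; Kruskal-Wallis test.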

| competition of LCO binding (MtLYR8) | competition of LCO binding (TaLYR2A) | competition of LCO binding (TaLYR2B) | competition of LCO binding (TaLYR2D) | Compound | effect on AMF colonization ([1]; control wheat plants (empty vector)) | effect on AMF colonization ([1]; transgenic wheat plants pUbi:BdLYR2) |
| --- | --- | --- | --- | --- | --- | --- |
| complete competition | complete competition | complete competition | complete competition | CC(=O)N[C@H]1[C@H](O[C@H]2[C@H](O)[C@@H](NC(C)=O)C(O)O[C@@H]2CO)O[C@H](CO)[C@@H](O[C@@H]2O[C@H](CO)[C@@H](O[C@@H]3O[C@H](CO)[C@@H](O)[C@H](O)[C@H]3NC(C)=O)[C@H](O)[C@H]2NC(C)=O)[C@@H]1O (stereo partly shown) [CO4] | increased AMF colonization | no further increase |
| complete competition | complete competition | complete competition | complete competition | CC(=O)N[C@H]1[C@H](O[C@H]2[C@H](O)[C@@H](NC(C)=O)[C@H](O[C@H]3[C@H](O)[C@@H](NC(C)=O)[C@H](O[C@H]4[C@H](O)[C@@H](NC(C)=O)C(O)O[C@@H]4CO)O[C@@H]3CO)O[C@@H]2CO)O[C@H](CO)[C@@H](O[C@@H]2O[C@H](CO)[C@@H](O[C@@H]3O[C@H](CO)[C@@H](O[C@@H]4O[C@H](CO)[C@@H](O[C@@H]5O[C@H](CO)[C@@H](O)[C@H](O)[C@H]5NC(C)=O)[C@H](O)[C@H]4NC(C)=O)[C@H](O)[C@H]3NC(C)=O)[C@H](O)[C@H]2NC(C)=O)[C@@H]1O (stereo partly shown) [CO8] | – | – |

Source: publication PMC12217622 (Nature Communications, 2025)
